Measurements from ChEMBL document CHEMBL3616436, “Synthesis, cytotoxicity and antimicrobial activity of thiourea derivatives incorporating 3-(trifluoromethyl)phenyl moiety” (Eur J Med Chem, 2015).
Values after ≈ are worked out from the molar mass of the structure shown. Active and inactive are the calls of the source. No cut-off for these calls is given here.

Assays:
[1] = target: T1, Topoisomerase IV (Staphylococcus aureus) (UniProt P0C1U9+P0C1S7); assay: Inhibition of decatenation activity of DNA topoisomerase 4 in Staphylococcus aureus ATCC 25923 using kDNA as substrate at 1 to 4 ug/ml after 1 hr using ethidium bromide staining by agarose gel electrophoresis; format: protein-complex assay
Summary of the method: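 Kit-supplied S. aureus topoisomerase IV, 1 U, with 200 ng kDNA in the supplied assay buffer. Reactions ran 30 min at 37 °C with compound at 1, 4 or 32 µg/ml. They were stopped with STEB and extracted with chloroform/isoamyl alcohol (24:1). Products were run on 1% agarose in TAE for 1 h at 120 V and visualised with ethidium bromide under UV. Controls were no-enzyme, no-compound and ±DMSO.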

[2] = target: T1, Topoisomerase IV (Staphylococcus aureus); assay: Inhibition of decatenation activity of DNA topoisomerase 4 in Staphylococcus aureus ATCC 29213 using kDNA as substrate at 1 to 4 ug/ml […] using ethidium bromide staining by agarose gel electrophoresis; format: protein-complex assay
[3] = target: T2, DNA topoisomerase 4 (Staphylococcus epidermidis) (UniProt Q5HPI6+Q5HPI5); assay: Inhibition of decatenation activity of DNA topoisomerase 4 in Staphylococcus epidermidis ATCC 35984 using kDNA as substrate at 1 to 4 ug/ml after 1 hr using ethidium bromide staining by agarose gel electrophoresis; format: protein assay
[4] = target: T1, Topoisomerase IV (Staphylococcus aureus); assay: Inhibition of decatenation activity of DNA topoisomerase 4 in hospital methicillin-resistant Staphylococcus aureus 53/05 using kDNA as substrate at 1 to 4 ug/ml after 1 hr using ethidium bromide staining by agarose gel electrophoresis; format: protein-complex assay
[5] = target: T1, Topoisomerase IV (Staphylococcus aureus); assay: Inhibition of decatenation activity of DNA topoisomerase 4 in hospital methicillin-resistant Staphylococcus aureus 54/05 using kDNA as substrate at 1 to 4 ug/ml after 1 hr using ethidium bromide staining by agarose gel electrophoresis; format: protein-complex assay
[6] = target: T1, Topoisomerase IV (Staphylococcus aureus); assay: Inhibition of decatenation activity of DNA topoisomerase 4 in hospital methicillin-resistant Staphylococcus aureus 522/11 using kDNA as substrate at 1 to 4 ug/ml after 1 hr using ethidium bromide staining by agarose gel electrophoresis; format: protein-complex assay
[7] = target: T2, DNA topoisomerase 4 (Staphylococcus epidermidis); assay: Inhibition of decatenation activity of DNA topoisomerase 4 in hospital methicillin-resistant Staphylococcus epidermidis 31/04 using kDNA as substrate at 1 to 4 ug/ml after 1 hr using ethidium bromide staining by agarose gel electrophoresis; format: protein assay
[8] = target: T2, DNA topoisomerase 4 (Staphylococcus epidermidis); assay: Inhibition of decatenation activity of DNA topoisomerase 4 in hospital methicillin-resistant Staphylococcus epidermidis 63/04 using kDNA as substrate at 1 to 4 ug/ml after 1 hr using ethidium bromide staining by agarose gel electrophoresis; format: protein assay
[9] = tested on: Staphylococcus epidermidis; assay: Inhibition of biofilm formation in Staphylococcus epidermidis 23/04 after 24 hrs using MTT staining by spectrophotometer analysis; format: functional, organism-based; conditions: 23/04, 24 h
[10] = tested on: Staphylococcus epidermidis; assay: Inhibition of biofilm formation in Staphylococcus epidermidis 24/04 after 24 hrs using MTT staining by spectrophotometer analysis; format: functional, organism-based; conditions: 24/04, 24 h
[11] = tested on: Staphylococcus epidermidis; assay: Inhibition of biofilm formation in Staphylococcus epidermidis 63/04 after 24 hrs using MTT staining by spectrophotometer analysis; format: functional, organism-based; conditions: 63/04, 24 h
Summary of the method: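 Biofilm was grown for 24 h at 37 °C in TSB with 0.5% glucose from 10^7 CFU/mL inoculum, mixed 1:1 with compound. Final concentrations were 0.125–4 or 0.25–8 µg/ml. Wells were PBS-washed and MTT-stained for 2 h at 37 °C, solubilized in DMSO/glycine buffer and read at 554 nm. IC50 (50% inhibition of biofilm formation) was taken from the dose-response curve; quadruplicates.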

[12] = tested on: Staphylococcus epidermidis; assay: Inhibition of biofilm formation in Staphylococcus epidermidis ATCC 12228 at 4 ug/ml after 24 hrs using MTT staining by spectrophotometer analysis; format: functional; conditions: ATCC 12228, 24 h
Summary of the method: (§1)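 Methicillin-resistant hospital isolates or ATCC strains of S. epidermidis were grown overnight in tryptone soy broth with 0.5% glucose. Inoculum of 10^7 CFU/mL was mixed 1:1 with compound in TSB-glucose and incubated 24 h at 37 °C. Non-adherent cells were washed off with PBS, and wells were stained with MTT (0.5% in PBS) for 2 h at 37 °C. Stain was solubilized in DMSO/glycine buffer and read at A554. Inhibition is relative to drug-free control; quadruplicates.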

[13] = tested on: Staphylococcus epidermidis; assay: Inhibition of biofilm formation in Staphylococcus epidermidis […]/[…] at 4 ug/ml after 24 hrs using MTT staining by spectrophotometer analysis; format: functional; conditions: 16/04, 24 h
[14] = tested on: Staphylococcus epidermidis; assay: Inhibition of biofilm formation in Staphylococcus epidermidis 23/04 at 4 ug/ml after 24 hrs using MTT staining by spectrophotometer analysis; format: functional; conditions: 23/04, 24 h
[15] = tested on: Staphylococcus epidermidis; assay: Inhibition of biofilm formation in Staphylococcus epidermidis 31/04 at 4 ug/ml after 24 hrs using MTT staining by spectrophotometer analysis; format: functional; conditions: 31/04, 24 h; summary of the method: as §1
[16] = tested on: Staphylococcus epidermidis; assay: Inhibition of biofilm formation in Staphylococcus epidermidis 62/04 at 4 ug/ml after 24 hrs using MTT staining by spectrophotometer analysis; format: functional; conditions: 62/04, 24 h; summary of the method: as §1
[17] = target: T1, Topoisomerase IV (Staphylococcus aureus); assay: Inhibition of decatenation activity of DNA topoisomerase 4 in Staphylococcus aureus ATCC 6538 using kDNA as substrate at 32 ug/ml […] using ethidium bromide staining by agarose gel electrophoresis; format: protein-complex assay
[18] = target: T1, Topoisomerase IV (Staphylococcus aureus); assay: Inhibition of decatenation activity of DNA topoisomerase 4 in Staphylococcus aureus ATCC 29213 using kDNA as substrate at 32 ug/ml […] using ethidium bromide staining by agarose gel electrophoresis; format: protein-complex assay
[19] = target: T2, DNA topoisomerase 4 (Staphylococcus epidermidis); assay: Inhibition of decatenation activity of DNA topoisomerase 4 in Staphylococcus epidermidis ATCC 12228 using kDNA as substrate at 32 ug/ml after 1 hr using ethidium bromide staining by agarose gel electrophoresis; format: protein assay
[20] = target: T2, DNA topoisomerase 4 (Staphylococcus epidermidis); assay: Inhibition of decatenation activity of DNA topoisomerase 4 in Staphylococcus epidermidis ATCC 35984 using kDNA as substrate at 32 ug/ml after 1 hr using ethidium bromide staining by agarose gel electrophoresis; format: protein assay
[21] = target: T1, Topoisomerase IV (Staphylococcus aureus); assay: Inhibition of decatenation activity of DNA topoisomerase 4 in hospital methicillin-resistant Staphylococcus aureus 53/05 using kDNA as substrate at 32 ug/ml after 1 hr using ethidium bromide staining by agarose gel electrophoresis; format: protein-complex assay
[22] = target: T1, Topoisomerase IV (Staphylococcus aureus); assay: Inhibition of decatenation activity of DNA topoisomerase 4 in hospital methicillin-resistant Staphylococcus aureus 54/05 using kDNA as substrate at 32 ug/ml after 1 hr using ethidium bromide staining by agarose gel electrophoresis; format: protein-complex assay
[23] = target: T1, Topoisomerase IV (Staphylococcus aureus); assay: Inhibition of decatenation activity of DNA topoisomerase 4 in hospital methicillin-resistant Staphylococcus aureus 79/05 using kDNA as substrate at 32 ug/ml after 1 hr using ethidium bromide staining by agarose gel electrophoresis; format: protein-complex assay
[24] = target: T2, DNA topoisomerase 4 (Staphylococcus epidermidis); assay: Inhibition of decatenation activity of DNA topoisomerase 4 in hospital methicillin-resistant Staphylococcus epidermidis 151/04 using kDNA as substrate at 32 ug/ml after 1 hr using ethidium bromide staining by agarose gel electrophoresis; format: protein assay
[25] = target: T2, DNA topoisomerase 4 (Staphylococcus epidermidis); conditions: 24/04, at 1 to 4 µg/mL
[26] = target: T2, DNA topoisomerase 4 (Staphylococcus epidermidis); conditions: 24/04, at 32 µg/mL

T2 sequence (Q5HPI5 whole entry, looked up): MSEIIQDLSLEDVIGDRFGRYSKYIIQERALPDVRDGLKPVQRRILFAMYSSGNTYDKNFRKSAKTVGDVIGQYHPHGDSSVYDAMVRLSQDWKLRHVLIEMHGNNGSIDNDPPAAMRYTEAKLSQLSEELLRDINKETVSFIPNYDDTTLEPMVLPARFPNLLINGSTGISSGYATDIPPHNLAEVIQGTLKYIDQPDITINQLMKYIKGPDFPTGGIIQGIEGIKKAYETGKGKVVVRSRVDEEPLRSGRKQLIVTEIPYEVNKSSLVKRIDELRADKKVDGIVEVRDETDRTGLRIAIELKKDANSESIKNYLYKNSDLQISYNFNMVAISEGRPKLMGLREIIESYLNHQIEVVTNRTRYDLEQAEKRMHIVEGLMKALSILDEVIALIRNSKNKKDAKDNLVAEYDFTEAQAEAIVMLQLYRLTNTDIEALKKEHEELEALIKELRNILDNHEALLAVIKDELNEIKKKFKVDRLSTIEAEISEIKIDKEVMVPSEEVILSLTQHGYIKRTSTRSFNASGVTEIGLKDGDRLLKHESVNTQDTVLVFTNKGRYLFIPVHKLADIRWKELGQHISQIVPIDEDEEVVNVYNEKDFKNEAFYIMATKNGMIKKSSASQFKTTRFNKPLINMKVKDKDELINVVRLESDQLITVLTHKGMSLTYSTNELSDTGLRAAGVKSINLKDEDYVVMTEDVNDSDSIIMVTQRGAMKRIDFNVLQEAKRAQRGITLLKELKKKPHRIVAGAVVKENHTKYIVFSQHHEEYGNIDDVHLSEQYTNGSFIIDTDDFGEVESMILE
T2 sequence (Q5HPI6 whole entry, looked up): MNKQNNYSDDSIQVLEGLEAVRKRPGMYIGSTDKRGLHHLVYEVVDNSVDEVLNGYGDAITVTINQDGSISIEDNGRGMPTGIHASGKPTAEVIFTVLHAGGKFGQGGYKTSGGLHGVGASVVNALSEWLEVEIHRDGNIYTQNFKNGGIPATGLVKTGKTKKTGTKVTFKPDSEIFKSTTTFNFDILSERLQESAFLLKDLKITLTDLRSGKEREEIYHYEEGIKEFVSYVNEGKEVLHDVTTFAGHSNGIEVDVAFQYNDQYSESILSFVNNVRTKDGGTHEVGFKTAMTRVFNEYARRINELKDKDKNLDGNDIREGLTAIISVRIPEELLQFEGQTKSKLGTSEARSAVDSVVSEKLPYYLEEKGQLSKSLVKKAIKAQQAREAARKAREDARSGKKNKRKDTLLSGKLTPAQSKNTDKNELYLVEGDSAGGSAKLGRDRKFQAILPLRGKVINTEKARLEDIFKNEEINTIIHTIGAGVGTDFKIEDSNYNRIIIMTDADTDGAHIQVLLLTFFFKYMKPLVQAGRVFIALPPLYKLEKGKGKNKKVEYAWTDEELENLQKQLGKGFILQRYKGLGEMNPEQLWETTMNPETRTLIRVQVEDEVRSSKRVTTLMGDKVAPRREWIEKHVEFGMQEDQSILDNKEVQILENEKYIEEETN

| SMILES | inhibition [1] | inhibition [2] | inhibition [3] | inhibition [4] | inhibition [5] | inhibition [6] | inhibition [7] | inhibition [8] | IC50 [9] [µg/mL] | IC50 [10] [µg/mL] | IC50 [11] [µg/mL] | inhibition at 4 µg/mL [12] [%] | inhibition at 4 µg/mL [13] [%] | inhibition at 4 µg/mL [14] [%] | inhibition at 4 µg/mL [15] [%] | inhibition at 4 µg/mL [16] [%] | inhibition [17] | inhibition [18] | inhibition [19] | inhibition [20] | other results |
| --- | --- | --- | --- | --- | --- | --- | --- | --- | --- | --- | --- | --- | --- | --- | --- | --- | --- | --- | --- | --- | --- |
| FC(F)(F)c1cccc(NC(=S)Nc2cccc(Br)c2)c1 | Active | Active | Active | Active | Active | Active | Active | Active | 3.13 (≈ 8.34 µM) | 3.01 (≈ 8.02 µM) | 5 (≈ 13.3 µM) | 87 | 61.7 | 71.6 | 70.1 | 84.8 | Active | Active | Active | Active | inhibition [21]: Active; inhibition [22]: Active; inhibition [23]: Active; inhibition [24]: Active; inhibition [25]: Active; inhibition [26]: Active |
| Fc1ccc(NC(=S)Nc2cccc(C(F)(F)F)c2)cc1Cl | Active | Active | Active | Active | Active | Active | Active | Active | 2.01 (≈ 5.76 µM) | 1.59 (≈ 4.56 µM) | 2.39 (≈ 6.85 µM) | 95.2 | 72 | 77.9 | 77.1 | 89.7 | Active | Active | Active | Active | inhibition [21]: Active; inhibition [22]: Active; inhibition [23]: Active; inhibition [24]: Active; inhibition [25]: Active; inhibition [26]: Active |
| O=C(O)c1cn(C2CC2)c2cc(N3CCNCC3)c(F)cc2c1=O [CIPROFLOXACIN] | Active | Active | Active | Active | Active | Active | Active | Active | 42.8 (≈ 129 µM) | 12.9 (≈ 39.1 µM) | 7.14 (≈ 21.5 µM) | 21.3 | 42 | 5.71 | 18.7 | 59.9 | Active | Active | Active | Active | inhibition [21]: Active; inhibition [22]: Active; inhibition [23]: Active; inhibition [24]: Active; inhibition [25]: Active; inhibition [26]: Active |
